ChEMBL document CHEMBL3525963, “Tissue distribution and elimination of [14C]apixaban in rats” (Drug Metab Dispos, 2011)

How the values were obtained:
Set-up in all cases: dose 5 mg/kg, dosed compound name [14C]-apixaban, route oral
Conditions in all cases: in vivo
Lung = test: Biodistribution in male Sprague-Dawley rat lung at 5 mg/kg, po administered as single dose measured after 0.5 hrs; format: ADME, organism-based
In short: (§1)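 [14C]apixaban (1.0 mg/mL, 20 μCi/mL) in 0.5% Tween 80 in Labrafil, given by oral gavage at 100 μCi/kg to male rats (225-252 g) fasted overnight through 4 h post-dose. One rat per time point. Carcasses frozen in hexane/dry ice and cut into 40 µm sagittal sections. QWBA read on phosphor plates against [14C]glucose standards, reported as µg eq/g. LLOQ 0.037 µg eq/g.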

Muscle tissue = test: Biodistribution in male Sprague-Dawley rat muscle at 5 mg/kg, po administered as single dose measured after 8 hrs; format: ADME, organism-based; in short: as §1
Adrenal gland [1] = test: Biodistribution in male Sprague-Dawley rat adrenal gland at 5 mg/kg, po administered as single dose measured after 24 hrs; format: ADME, organism-based
In short: (§2)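 Fasted male SD rats (225-252 g) each received one oral gavage dose of [14C]apixaban, 5 mg/kg (100 μCi/kg), in 0.5% Tween 80/Labrafil vehicle. One rat was killed per time point, from 0.5 to 168 h. Frozen carcasses were cut into 40 µm sagittal whole-body sections and read by QWBA phosphor imaging against [14C]glucose calibrants. Results are in µg apixaban eq/g; BLQ <0.037 µg eq/g.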

Brain = test: Biodistribution in male Sprague-Dawley rat brain at 5 mg/kg, po administered as single dose measured after 24 hrs; format: ADME, organism-based
Rattus norvegicus [2] = test: Biodistribution in male Sprague-Dawley rat brown fat at 5 mg/kg, po administered as single dose measured after 24 hrs; format: ADME, organism-based, Brown adipose tissue; in short: as §2
Rattus norvegicus [3] = test: Biodistribution in female Sprague-Dawley rat brown fat at 5 mg/kg, po administered as single dose measured after 24 hrs; format: ADME, organism-based, Brown adipose tissue
In short: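 Quantitative whole-body autoradiography was run after a single 5 mg/kg (100 μCi/kg) oral gavage to fasted female or pregnant SD rats, one rat per time point. Carcasses were frozen in hexane/dry ice, and 40 µm sagittal sections were dried at −20°C for at least 48 h. Sections were exposed to a phosphor plate alongside [14C]glucose standards (0.001–6.5 µCi/g). Results are µg eq/g, with LLOQ 0.037 µg eq/g.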

Blood [4] = test: Biodistribution in female Sprague-Dawley rat blood at 5 mg/kg, po administered as single dose measured after 1 hr; format: ADME, organism-based
In short: (§3)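 [¹⁴C]Apixaban given by oral gavage at 5 mg/kg (100 μCi/kg) in 0.5% Tween 80 in Labrafil (1.0 mg/mL dosing solution) to rats fasted overnight through 4 h post-dose. One rat per time point; carcass frozen in hexane/dry ice. Quantitative whole-body autoradiography used 40 µm sagittal sections and a phosphor imaging plate calibrated with [¹⁴C]glucose standards (0.001–6.5 μCi/g). Read-out in µg eq apixaban/g; LLOQ 0.037 μg eq/g.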

Blood [5] = test: Biodistribution in male Sprague-Dawley rat blood at 5 mg/kg, po administered as single dose measured after 72 hrs; format: ADME, organism-based; in short: as §2
Harderian gland [6] = test: Biodistribution in male Sprague-Dawley rat harderian gland at 5 mg/kg, po administered as single dose measured after 72 hrs; format: ADME, organism-based; in short: as §2
Rattus norvegicus [7] = test: Biodistribution in male Sprague-Dawley rat bone marrow at 5 mg/kg, po administered as single dose measured after 1 hr; format: ADME, organism-based
In short: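 Fasted male rats, 225-252 g, received [14C]apixaban by single oral gavage at 100 μCi/kg in 0.5% Tween 80/Labrafil. One rat was killed per time point and the carcass frozen. Tissue radioactivity was quantified by QWBA (40 µm sagittal sections, phosphor plate, [14C]glucose calibration) as µg eq apixaban/g, with LLOQ 0.037 μg eq/g.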

Rattus norvegicus [8] = test: Biodistribution in pregnant Sprague-Dawley rat salivary gland at 5 mg/kg, po administered as single dose measured after 8 hrs; format: ADME, organism-based
Rattus norvegicus [9] = test: Biodistribution in pregnant Sprague-Dawley rat kidney cortex at 5 mg/kg, po administered as single dose measured after 24 hrs; format: ADME, organism-based
Heart = test: Biodistribution in female Sprague-Dawley rat heart at 5 mg/kg, po administered as single dose measured after 0.5 hrs; format: ADME, organism-based; in short: as §3
Harderian gland [10] = test: Biodistribution in pregnant Sprague-Dawley rat harderian gland at 5 mg/kg, po administered as single dose measured after 48 hrs; format: ADME, organism-based
In short: (§4)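 Fasted pregnant SD rats (n=6, 270-319 g) each received one oral gavage dose of [14C]apixaban, 5 mg/kg (100 μCi/kg), in 0.5% Tween 80/Labrafil. One rat was killed at each of 0.5, 1, 4, 8, 24 and 48 h. Carcasses were frozen in hexane/dry ice, cut into 40 µm sagittal sections, exposed to phosphor plates and quantified against [14C]glucose standards as µg eq/g. LLOQ was 0.037 µg eq/g.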

Liver = test: Biodistribution in pregnant Sprague-Dawley rat liver at 5 mg/kg, po administered as single dose measured after 48 hrs; format: ADME, organism-based; in short: as §4
Blood [11] = test: Cmax in lactating Sprague-Dawley rat blood at 5 mg/kg, po administered as single dose; format: ADME, organism-based
In short: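 Lactating SD rats received a single oral gavage of 5 mg/kg (108 μCi/kg) in 0.5% Tween 80/Labrafil. Three rats were sampled per time point at 0.5-24 h. Oxytocin was given sc 15 min before milking under anesthesia. Milk, blood and plasma were counted in duplicate by liquid scintillation for 10 min and expressed as apixaban equivalents.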

Rattus norvegicus [12] = test: Biodistribution in female Sprague-Dawley rat kidney cortex at 5 mg/kg, po administered as single dose measured after 4 hrs; format: ADME, organism-based
In short: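 [14C]apixaban (20 μCi/mL in dosing solution) in 0.5% Tween 80 in Labrafil given by oral gavage to fasted female rats, 206-213 g, at 100 μCi/kg. One rat per time point was euthanized and snap-frozen. Sagittal 40 µm whole-body sections were read by QWBA phosphor imaging against [14C]glucose standards. Results are in µg eq apixaban/g, with LLOQ 0.037 μg eq/g.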

Rattus norvegicus [13] = test: Biodistribution in pregnant Sprague-Dawley rat placenta at 5 mg/kg, po administered as single dose measured after 4 hrs; format: ADME, organism-based
Spleen = test: Biodistribution in pregnant Sprague-Dawley rat spleen at 5 mg/kg, po administered as single dose measured after 0.5 hrs; format: ADME, organism-based
Thymus = test: Biodistribution in pregnant Sprague-Dawley rat thymus at 5 mg/kg, po administered as single dose measured after 0.5 hrs; format: ADME, organism-based
Rattus norvegicus [14] = test: Biodistribution in pregnant Sprague-Dawley rat placenta at 5 mg/kg, po administered as single dose measured after 0.5 hrs; format: ADME, organism-based
Rattus norvegicus [15] = test: Biodistribution in fetal brain of pregnant Sprague-Dawley rat at 5 mg/kg, po administered as single dose measured after 0.5 hrs; format: ADME, organism-based
In short: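 Pregnant SD rats received a single oral gavage of [14C]apixaban at 5 mg/kg (100 μCi/kg; 1.0 mg/mL, 20 μCi/mL in 0.5% Tween 80/Labrafil) after fasting, one dam per time point. Frozen carcasses were cut into 40 µm sagittal sections and read by phosphor-imaging QWBA against [14C]glucose standards. Fetal tissue radioactivity is reported as µg eq/g, with LLOQ 0.037 µg eq/g.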

Adrenal gland [16] = test: Biodistribution in pregnant Sprague-Dawley rat adrenal gland at 5 mg/kg, po administered as single dose measured after 1 hr; format: ADME, organism-based
Rattus norvegicus [17] = test: Biodistribution in pregnant Sprague-Dawley rat brown fat at 5 mg/kg, po administered as single dose measured after 1 hr; format: ADME, organism-based, Brown adipose tissue

What does the source list for COc1ccc(-n2nc(C(N)=O)c3c2C(=O)N(c2ccc(N4CCCC[14C]4=O)cc2)CC3)cc1?
Radiolabel recovery (Lung): 0.57 ugequiv/g; Radiolabel recovery (Muscle tissue): 0.06 ugequiv/g; Radiolabel recovery (Adrenal gland [1]): Not sampled as not visualised in autoradiograph; Radiolabel recovery (Brain): < 0.037 ugequiv/g; Radiolabel recovery (Rattus norvegicus [2]): Not sampled as not visualised in autoradiograph; Radiolabel recovery (Rattus norvegicus [3]): Not detected assumed BLQ; Radiolabel recovery (Blood [4]): 0.88 ugequiv/g; Radiolabel recovery (Blood [5]): Not sampled as not visualised in autoradiograph; Radiolabel recovery (Harderian gland [6]): Not detected assumed BLQ; Radiolabel recovery (Rattus norvegicus [7]): 0.57 ugequiv/g; Radiolabel recovery (Rattus norvegicus [8]): 0.08 ugequiv/g; Radiolabel recovery (Rattus norvegicus [9]): 0.05 ugequiv/g; Radiolabel recovery (Heart): 0.37 ugequiv/g; Radiolabel recovery (Harderian gland [10]): Not detected assumed BLQ; Radiolabel recovery (Liver): Not detected assumed BLQ; Cmax (Blood [11]): 514 ngequiv/g; Radiolabel recovery (Rattus norvegicus [12]): 1.21 ugequiv/g; Radiolabel recovery (Rattus norvegicus [13]): 1.06 ugequiv/g; Radiolabel recovery (Spleen): 0.46 ugequiv/g; Radiolabel recovery (Thymus): 0.38 ugequiv/g; Radiolabel recovery (Rattus norvegicus [14]): 1.02 ugequiv/g; Radiolabel recovery (Rattus norvegicus [15]): < 0.037 ugequiv/g; Radiolabel recovery (Adrenal gland [16]): 1.9 ugequiv/g; Radiolabel recovery (Rattus norvegicus [17]): 0.95 ugequiv/g
